Data from ChEMBL document CHEMBL4330067, “Synthesis and mechanistic studies of diketo acids and their bioisosteres as potential antibacterial agents” (Eur J Med Chem, 2019).
≈ marks a conversion by molar mass, not a printed value. Calls of active or inactive are those of the source. The calls are words filed in the database; no cut-off is given here.

Tests used:
Homo sapiens = organism: Homo sapiens; experiment: Inhibition of human methionine aminopeptidase 1B at 100 uM using Met-AMC as substrate relative to control
Outline: (§1)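 Purified MetAP at 4 µM in 50 mM HEPES with 150 mM KCl and CoCl2 at 3 molar equivalents of enzyme. pH 7.5 for SpMetAP1a and EfMetAP1a, pH 8.0 for HsMetAP1b. Substrate L-Met-AMC at 50, 100 and 150 µM. Compounds (10 mM DMSO stocks) tested over 1 to 120 µM for % inhibition; Ki by Dixon method.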

Enterococcus faecalis = experiment: Inhibition of Enterococcus faecalis methionine aminopeptidase 1A at 100 uM using Met-AMC as substrate relative to control; outline: as §1
[1] = system: Mycobacterium tuberculosis; experiment: Inhibition of Mycobacterium tuberculosis methionine aminopeptidase 1C at 100 uM using Met-AMC as substrate relative to control
Outline: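 Purified MtMetAP1c (4 µM) in 50 mM Hepes pH 7.5 with 150 mM KCl and CoCl2 at three molar equivalents of enzyme. Substrate was L-Met-AMC at 50, 100 or 150 µM. Compounds came from 10 mM DMSO stocks. Percent inhibition was taken against the uninhibited control.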

Escherichia coli [2] = experiment: Bactericidal activity against Escherichia coli at 1 to 2 times MIC after 24 hrs by spectrophotometric analysis; type: functional, organism-based
Outline: (§2)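 Growth kinetics in 50 mL nutrient broth seeded at approx. 2×10⁶ cells/mL, compound at 2MIC, MIC and ½MIC, 37 °C at 160 rpm. Ciprofloxacin 10 µg/mL as positive control. 1 mL aliquots taken every 2 h from 0 to 22 h. Turbidity read at 600 nm and OD plotted against time.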

Pseudomonas aeruginosa = experiment: Bactericidal activity against Pseudomonas aeruginosa at sub-MIC after 10 hrs by spectrophotometric analysis; type: functional, organism-based; outline: as §2
Escherichia coli [3] = experiment: Antibacterial activity against Escherichia coli ATCC 25922 after 24 hrs by broth dilution assay; type: functional; conditions: ATCC 25922, 24 h
Outline: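 Broth dilution per NCCLS in nutrient broth, serial dilutions 1000 to 7.8 µg/mL, DMSO below 4% final. Inoculum approx. 2.5×10⁶ cells/mL, 37 °C with shaking at 150 rpm for 24 h. MIC taken as the lowest concentration with no visible growth. Ciprofloxacin served as positive control.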

Escherichia coli [4] = experiment: Antibacterial activity against Escherichia coli MRAE33 at 1024 ug/mL after 24 hrs by broth dilution assay relative to control; type: functional
Outline: (§3)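 Multidrug-resistant E. coli isolates in Luria broth, test range 8 to 1024 µg/mL (ciprofloxacin 0.49 to 63.3 µg/mL). Inoculum 10 µL of a 1000-fold diluted 0.1 OD600 culture, incubated overnight at 37 °C. OD read at 600 nm. % inhibition = (a−b)/a×100, with media and compound-colour blanks subtracted.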

[5] = Inhibition of human methionine aminopeptidase 1B using Met-AMC as substrate by Dixon method; outline: as §1
Escherichia coli [6] = experiment: Antibacterial activity against Escherichia coli MROB11 after overnight incubation; type: functional; outline: as §3
CHO [7] = experiment: Cytotoxicity against CHO cells at 50 ug/mL after 48 hrs by MTT assay; type: cell-based, Cricetulus griseus; conditions: chinese hamster
Outline: (§4)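 MTT assay: cells maintained in DMEM with 10% FBS and penicillin/streptomycin at 37 °C, 5% CO2. Seeded at approx. 2×10⁴ cells/well, 24 h before treatment, then exposed to 10 to 400 µg/mL for 48 h at 37 °C. MTT (5 mg/mL stock in PBS) added for 4 h, formazan dissolved in DMSO, A570 read. Triplicate wells; viability given relative to untreated cells.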

Escherichia coli [8] = experiment: Antibacterial activity against Escherichia coli MRAE33 after overnight incubation; type: functional; outline: as §3
CHO [9] = experiment: Cytotoxicity against CHO cells at 300 ug/mL after 48 hrs by MTT assay; type: cell-based, Cricetulus griseus; conditions: chinese hamster; outline: as §4
Escherichia coli [10] = experiment: Antibacterial activity against Escherichia coli MRA11 at 512 ug/mL after 24 hrs by broth dilution assay relative to control; type: functional; outline: as §3
Escherichia coli [11] = experiment: Anti-biofilm activity against Escherichia coli after 24 hrs by XTT assay; type: functional, organism-based
Outline: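 Biofilm XTT reduction assay: serial dilutions 1000 to 7.8 µg/mL in tryptic soy broth, inoculum approx. 5×10⁵ CFU/mL, 37 °C for 24 h static. Non-adherent cells removed by PBS wash, XTT added, 90 min at 37 °C in dark, absorbance at 490 nm. IC50 (50% inhibition of biofilm formation) read from dose-response curves.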

[12] = Cytotoxicity against CHO cells assessed as cell viability at 100 ug/mL after 48 hrs by MTT assay relative to control; type: cell-based, Cricetulus griseus; conditions: chinese hamster, read-out: Activity; outline: as §4
Escherichia coli [13] = experiment: Synergistic antibacterial activity against Escherichia coli MRAE33 after 18 hrs in presence of ciprofloxacin by checkerboard method; type: functional; conditions: MRAE33, 18 h
Outline: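 Checkerboard combination with ciprofloxacin in Mueller-Hinton broth: compound 1024 to 16 µg/mL crossed with ciprofloxacin 128 to 2 µg/mL. Inoculum 5×10⁵ CFU/mL suspension, 18 h at 37 °C. Fractional inhibitory concentration index derived from the combination.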

Escherichia coli [14] = experiment: Induction of cellular damage in Escherichia coli assessed as distorted cell membrane at MIC after 1 hr by TEM analysis; type: functional, organism-based
Escherichia coli [15] = experiment: Antibacterial activity against Escherichia coli MRC17 at 512 ug/mL after 24 hrs by broth dilution assay relative to control; type: functional; outline: as §3
Escherichia coli [16] = experiment: Antibacterial activity against Escherichia coli MRC24 after overnight incubation; type: functional; outline: as §3

In the case of `Cc1c(C(=O)/C=C(\O)C(=O)N[C@H](C)C(=O)O)oc2ccc(Br)cc12`, the inhibition (Homo sapiens) is reported as 87.5%, the inhibition (Enterococcus faecalis) is reported as 92.7% and the inhibition [1] is reported as 87.7%. The Activity (Escherichia coli [2]) was “Active”, the Activity (Pseudomonas aeruginosa) was “Active” and the MIC (Escherichia coli [3]) was 62.5 µg/mL (≈ 158 µM). For the same molecule, the Activity (Escherichia coli [4]) was greater than 95%, the Ki [5] was 22.1 µM and the ICmax (Escherichia coli [6]) was 512 µg/mL. The Activity (CHO [7]) was “Non-Toxic”, the ICmax (Escherichia coli [8]) was 1024 µg/mL and the MIC (Escherichia coli [8]; Escherichia coli, MRAE33) was 1020 µg/mL (≈ 2580 µM). The Activity (CHO [9]) was “Toxic”, the Activity (Escherichia coli [10]) was 100% and the IC50 (Escherichia coli [11]) was 0.404 µg/mL (≈ 1.02 µM). For the same molecule, the viability at 48 h, 100 ug/mL [12] was 70%, the MIC (Escherichia coli [13]) was 16 µg/mL and the Activity (Escherichia coli [14]) was “Active”. The Activity (Escherichia coli [15]) was 100% and the ICmax (Escherichia coli [16]) was 512 µg/mL.
